Broadly, the CC50 is the concentration giving 50% cytotoxicity. Broadly, the IC50 is the concentration at which inhibition is half-maximal. Low values mean greater potency in that assay, high ones weaker potency in that assay.

Data on four compounds can be found in ChEMBL document CHEMBL1141044, “Synthesis and antipicornavirus activity of (R)- and (S)-1-[5-(4'-chlorobiphenyl-4-yloxy)-3-methylpentyl]-3-pyridin-4-yl-imidazolidin-2-one” (Bioorg Med Chem Lett, 2005).

Experiment [1] can be described thus: Cytotoxicity against Human rhabdomyosarcoma cells using plaque reduction assay. It counts as functional. Put shortly:
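Cytotoxicity was measured in human rhabdomyosarcoma (RD) cells. Values are means of triplicate wells from experiments done at least twice.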
(In general: Plaque reduction counts the foci of infection that form in a cell layer.)

The test system of experiment [2] is Enterovirus A71. Briefly: Inhibitory activity against Human enterovirus 71 strain 4643 using plaque reduction assay. It counts as functional, organism-based. The conditions noted are these: Enterovirus A. A digest of the protocol:
(§1)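 EV71 strain 4643 titrated by plaque reduction in human rhabdomyosarcoma (RD) cells. Values are means of triplicate wells, and each experiment was run at least twice.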

Experiment [3] deals with Enterovirus A71. Briefly: Inhibitory activity against Human Enterovirus 71 (2231) C using plaque reduction assay. The conditions noted are these: Enterovirus A. The experiment is classed as functional, organism-based. A digest of the protocol:
(§2)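 Panel screen by plaque reduction against representative human enteroviruses and rhinoviruses. Each value is a mean of triplicate wells, with all experiments performed at least twice.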

The test system of experiment [4] is Coxsackievirus. Briefly: Inhibitory activity against Coxsackievirus B6 using plaque reduction assay. The experiment is classed as functional, organism-based. Put shortly:
as §2

The test system of the next experiment is Echovirus. Briefly: Inhibitory activity against Echovirus 29 using plaque reduction assay. The experiment is classed as functional, organism-based. A digest of the protocol: as §2
The test system of experiment [5] is Coxsackievirus. Briefly: Inhibitory activity against Coxsackievirus B4 using plaque reduction assay. It counts as functional, organism-based. Put shortly: as §2
For another experiment, the system named is Enterovirus D68. Briefly: Inhibitory activity against Human Enterovirus 68 using plaque reduction assay. Conditions: Enterovirus D.
The subject of experiment [6] is Coxsackievirus. Briefly: Inhibitory activity against Coxsackievirus A9 using plaque reduction assay. The experiment is classed as functional, organism-based. A digest of the protocol: as §2
The subject of experiment [7] is Coxsackievirus. Briefly: Inhibitory activity against Coxsackievirus B1 using plaque reduction assay. The experiment is classed as functional, organism-based. A digest of the protocol:
as §2

For experiment [8], the system named is Coxsackievirus. Briefly: Inhibitory activity against Coxsackievirus B2 using plaque reduction assay. It counts as functional, organism-based. A digest of the protocol:
as §2

The test system of experiment [9] is Enterovirus A71. Briefly: Inhibitory activity against human enterovirus 71 strain 4643 using plaque reduction assay. The conditions noted are these: Enterovirus A. The experiment is classed as functional, organism-based. A digest of the protocol: as §1
Experiment [10] deals with Enterovirus A71. Briefly: Inhibitory activity against Human Enterovirus 71 (BrCr) A using plaque reduction assay. It counts as functional, organism-based. A digest of the protocol:
as §2

For the next experiment, the system named is rhinovirus B14. Briefly: Inhibitory activity against Human rhinovirus 14 using plaque reduction assay. The experiment is classed as functional, organism-based, Human rhinovirus sp. Conditions: Rhinovirus B. Put shortly: as §2
Experiment [11] has as its system Enterovirus A71. Briefly: Inhibitory activity against Human Enterovirus 71 (4643) C using plaque reduction assay. The experiment is classed as functional, organism-based. The conditions noted are these: Enterovirus A. A digest of the protocol:
as §2

Experiment [12] relates to Enterovirus A71. Briefly: Inhibitory activity against Human Enterovirus 71 (2086) C using plaque reduction assay. It counts as functional, organism-based. The conditions noted are these: Enterovirus A. Put shortly: as §2
The test system of experiment [13] is Coxsackievirus. Briefly: Inhibitory activity against Coxsackievirus B3 using plaque reduction assay. The experiment is classed as functional, organism-based. Put shortly: as §2
The test system of experiment [14] is Coxsackievirus. Briefly: Inhibitory activity against Coxsackievirus B5 using plaque reduction assay. The experiment is classed as functional, organism-based. A digest of the protocol:
as §2

Experiment [15] relates to Coxsackievirus. Briefly: Inhibitory activity against Coxsackievirus A24 using plaque reduction assay. It counts as functional, organism-based. A digest of the protocol: as §2
The next experiment has as its system rhinovirus A2. Briefly: Inhibitory activity against Human rhinovirus 2 using plaque reduction assay. It counts as functional, organism-based, Human rhinovirus sp. Conditions: Rhinovirus A. Put shortly: as §2
Experiment [16] has as its system Enterovirus A71. Briefly: Inhibitory activity against Human Enterovirus 71 (1743) B using plaque reduction assay. The experiment is classed as functional, organism-based. Conditions: Enterovirus A. Put shortly:
as §2

Experiment [17] relates to Coxsackievirus. Briefly: Inhibitory activity against Coxsackievirus A16 using plaque reduction assay. It counts as functional, organism-based. A digest of the protocol:
as §2

A further experiment concerns Enterovirus. Briefly: Inhibitory activity against Enterovirus 68 using plaque reduction assay. It counts as functional, organism-based. Put shortly:
as §2

For experiment [18], the system named is Coxsackievirus. Briefly: Inhibitory activity against Coxsackievirus A10 using plaque reduction assay. The experiment is classed as functional, organism-based. A digest of the protocol: as §2
Experiment [19] relates to Enterovirus A71. Briefly: Inhibitory activity against human Enterovirus 71 (2086) C using plaque reduction assay. It counts as functional, organism-based. The conditions noted are these: Enterovirus A. Put shortly:
as §2

In experiment [20] the test system is Enterovirus A71. Briefly: Inhibitory activity against human Enterovirus 71 (2231) C using plaque reduction assay. It counts as functional, organism-based. Conditions: Enterovirus A. A digest of the protocol: as §2
Experiment [21] has as its system Enterovirus A71. Briefly: Inhibitory activity against human Enterovirus 71 (4643) C using plaque reduction assay. The experiment is classed as functional, organism-based. Conditions: Enterovirus A. Put shortly: as §2
Experiment [22] concerns Enterovirus A71. Briefly: Inhibitory activity against human Enterovirus 71 (BrCr) A using plaque reduction assay. The experiment is classed as functional, organism-based. A digest of the protocol:
as §2

The test system of experiment [23] is Enterovirus A71. Briefly: Inhibitory activity against human Enterovirus 71 (1743) B using plaque reduction assay. The experiment is classed as functional, organism-based. Conditions: Enterovirus A. Put shortly:
as §2

Bounds are passed on as bounds.

With `CC(C)(CCOc1ccc(-c2ccc(Cl)cc2)cc1)CCN1CCN(c2ccncc2)C1=O`, the CC50 in experiment [1] was greater than 25000 nM. Moreover, in the experiment with Enterovirus A71 [2], inhibition was half-maximal at 40 nM (IC50).
Take `C[C@H](CCOc1ccc(-c2ccc(Cl)cc2)cc1)CCN1CCN(c2ccncc2)C1=O`: the IC50 in the experiment with Enterovirus A71 [3] was 24 nM; in the experiment with Coxsackievirus [4], greater than 25000 nM; in the experiment on Echovirus, 1300 nM; with Coxsackievirus [5], 1250 nM; in the experiment with Enterovirus D68, greater than 25000 nM; with Coxsackievirus [6], 19 nM. The IC50 in the experiment on Coxsackievirus [7] was greater than 25000 nM; in the experiment with Coxsackievirus [8], greater than 25000 nM; in the experiment with Enterovirus A71 [9] it was 3 nM; in the experiment on Enterovirus A71 [10] it was 33 nM; with rhinovirus B14, greater than 25000 nM; with Enterovirus A71 [11] it was 3 nM. Moreover, the 50% inhibitory concentration (IC50) in the experiment on Enterovirus A71 [12] is 8 nM; in the experiment with Coxsackievirus [13], greater than 25000 nM; with Coxsackievirus [14], 4850 nM; in the experiment with Coxsackievirus [15], greater than 25000 nM; in the experiment on rhinovirus A2 it was greater than 25000 nM; in the experiment with Enterovirus A71 [16], 26 nM. Also, the IC50 is 6920 nM in the experiment on Coxsackievirus [17] and 3 nM in the experiment on Enterovirus A71 [2]. The compound also gave a CC50 in experiment [1] greater than 25000 nM.
For `C[C@@H](CCOc1ccc(-c2ccc(Cl)cc2)cc1)CCN1CCN(c2ccncc2)C1=O`, the IC50 in the experiment on Enterovirus A71 [3] is 160 nM; with Coxsackievirus [4], greater than 25000 nM; in the experiment with Echovirus, 1470 nM; in the experiment on Coxsackievirus [5] it was 2050 nM; in the experiment on Coxsackievirus [6], 150 nM; in the experiment on Coxsackievirus [7], greater than 25000 nM. For the same compound, the IC50 in the experiment on Coxsackievirus [8] was greater than 25000 nM; with Enterovirus A71 [10], 320 nM; in the experiment on Enterovirus, greater than 25000 nM; in the experiment on rhinovirus B14, greater than 25000 nM; in the experiment with Enterovirus A71 [11], 33 nM; in the experiment on Coxsackievirus [18], greater than 25000 nM. Further, the IC50 was 49 nM in the experiment with Enterovirus A71 [12]; greater than 25000 nM in the experiment with Coxsackievirus [13]; 2080 nM in the experiment on Coxsackievirus [14]; greater than 25000 nM in the experiment on Coxsackievirus [15]; greater than 25000 nM in the experiment on rhinovirus A2; 170 nM in the experiment with Enterovirus A71 [16]. In addition, the IC50 in the experiment with Coxsackievirus [17] is greater than 25000 nM; in the experiment on Enterovirus A71 [2] it was 33 nM. Also, the CC50 in [1] is greater than 25000 nM.
Consider `O=C1N(CCCCCOc2ccc(-c3ccc(Cl)cc3)cc2)CCN1c1ccncc1`, for which the half-maximal inhibitory concentration (IC50) is greater than 25000 nM in the experiment with Coxsackievirus [4]; 390 nM with Echovirus; 1300 nM in the experiment with Coxsackievirus [5]; 43 nM with Enterovirus A71 [19]; 92 nM in the experiment on Enterovirus A71 [20]; greater than 25000 nM in the experiment on Coxsackievirus [7]. Further, the IC50 is greater than 25000 nM with Coxsackievirus [8]; greater than 25000 nM in the experiment with Enterovirus; 54 nM in the experiment on Enterovirus A71 [21]; greater than 25000 nM with rhinovirus B14; 130 nM with Enterovirus A71 [22]; 92 nM in the experiment with Enterovirus A71 [23]. The IC50 in the experiment with Coxsackievirus [18] was greater than 25000 nM; in the experiment with Coxsackievirus [13], greater than 25000 nM; in the experiment on rhinovirus A2 it was greater than 25000 nM; in the experiment with Coxsackievirus [17], greater than 25000 nM; in the experiment with Enterovirus A71 [2] it was 54 nM. In experiment [1], this compound returned a CC50 greater than 25000 nM.
